Experimental data published in ChEMBL document CHEMBL1687778, “Genetic determinants involved in the susceptibility of Pseudomonas aeruginosa to beta-lactam antibiotics” (2010).
Converted amounts (≈) assume the structure as drawn.

Key:
Assay type in all cases: functional
Pseudomonas aeruginosa [1] = assay: Antimicrobial activity against Pseudomonas aeruginosa PA14 PA0667 harboring mutation in putative metallopeptidase by Etest method
In short: (§1)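 Overnight LB cultures (37°C) diluted in sterile 0.85% NaCl to about 1 × 10^7 CFU/ml. 100 µl spread on Mueller-Hinton agar, one Etest strip per plate, 18 h at 37°C. Ceftazidime, imipenem and meropenem tested. Wild-type PA14 plate included in each set. Each mutant verified in triplicate.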

Pseudomonas aeruginosa [2] = assay: Antimicrobial activity against Pseudomonas aeruginosa PA14 PA0479 harboring mutation in putative transcriptional regulator, LysR family by Etest method; in short: as §1
Pseudomonas aeruginosa [3] = assay: Antimicrobial activity against wild type Pseudomonas aeruginosa PA14 by Etest method
In short: (§2)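 Etest MIC. Overnight LB cultures at 37°C were diluted in sterile 0.85% NaCl to about 1 × 10^7 CFU/ml. 100 µl was spread on Mueller-Hinton agar, one strip was placed per plate, and plates were incubated at 37°C for 18 h. Equal cell numbers were seeded per plate, and results were verified in triplicate. PA14 wild type was included in each set as a susceptibility control.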

Pseudomonas aeruginosa [4] = assay: Antimicrobial activity against Pseudomonas aeruginosa PA14 PA0807 harboring ampDh3 mutant gene by Etest method; in short: as §1
Pseudomonas aeruginosa [5] = assay: Antimicrobial activity against Pseudomonas aeruginosa PA14 PA1348 harboring mutation in conserved hypothetical protein by Etest method; in short: as §1
Pseudomonas aeruginosa [6] = assay: Antimicrobial activity against Pseudomonas aeruginosa PA14 PA14_15600 harboring mutation in conserved hypothetical protein by Etest method; in short: as §1
Pseudomonas aeruginosa [7] = assay: Antimicrobial activity against Pseudomonas aeruginosa PA14 PA14_23420 harboring mutation in putative zinc-binding dehydrogenase by Etest method; in short: as §1
Pseudomonas aeruginosa [8] = assay: Antimicrobial activity against Pseudomonas aeruginosa PA14 PA14_06490 harboring mutation in hypothetical protein by Etest method; in short: as §1
Pseudomonas aeruginosa [9] = assay: Antimicrobial activity against Pseudomonas aeruginosa PA14 PA1553 harboring mutation in putative cytochrome c oxidase, cbb3 type, subunit II by Etest method; in short: as §1
Pseudomonas aeruginosa [10] = assay: Antimicrobial activity against Pseudomonas aeruginosa PA14 PA2487 harboring mutation in hypothetical protein by Etest method; in short: as §1
Pseudomonas aeruginosa [11] = assay: Antimicrobial activity against Pseudomonas aeruginosa PA14 PA2621 harboring clpS mutant gene by Etest method; in short: as §1
Pseudomonas aeruginosa [12] = assay: Antimicrobial activity against Pseudomonas aeruginosa PA14 PA2797 harboring mutation in putative anti-anti-sigma factor by Etest method; in short: as §1
Pseudomonas aeruginosa [13] = assay: Antimicrobial activity against Pseudomonas aeruginosa PA14 PA3141 harboring wbpM mutant gene by Etest method; in short: as §1
Pseudomonas aeruginosa [14] = assay: Antimicrobial activity against Pseudomonas aeruginosa PA14 PA3247 harboring mutation in putative aspartyl aminopeptidase by Etest method; in short: as §1
Pseudomonas aeruginosa [15] = assay: Antimicrobial activity against Pseudomonas aeruginosa PA14 PA3259 harboring mutation in conserved hypothetical protein by Etest method; in short: as §2
Pseudomonas aeruginosa [16] = assay: Antimicrobial activity against Pseudomonas aeruginosa PA14 PA3589 harboring mutation in acetyl-coenzyme A (CoA) acetyltransferase (thiolase) by Etest method; in short: as §2
Pseudomonas aeruginosa [17] = assay: Antimicrobial activity against Pseudomonas aeruginosa PA14 PA3667 harboring mutation in putative cysteine sulfinate desulfinase by Etest method; in short: as §2
Pseudomonas aeruginosa [18] = assay: Antimicrobial activity against Pseudomonas aeruginosa PA14 PA3704 harboring wspE mutant gene by Etest method; in short: as §2
Pseudomonas aeruginosa [19] = assay: Antimicrobial activity against Pseudomonas aeruginosa PA14 PA4402 harboring argJ mutant gene by Etest method; in short: as §2
Pseudomonas aeruginosa [20] = assay: Antimicrobial activity against Pseudomonas aeruginosa PA14 PA4527 harboring pilC mutant gene by Etest method; in short: as §2
Pseudomonas aeruginosa [21] = assay: Antimicrobial activity against Pseudomonas aeruginosa PA14 PA4550 harboring fimU mutant gene by Etest method; in short: as §2
Pseudomonas aeruginosa [22] = assay: Antimicrobial activity against Pseudomonas aeruginosa PA14 PA4946 harboring mutL mutant gene by Etest method; in short: as §2
Pseudomonas aeruginosa [23] = assay: Antimicrobial activity against Pseudomonas aeruginosa PA14 PA5002 harboring mutation in hypothetical protein by Etest method; in short: as §2
Pseudomonas aeruginosa [24] = assay: Antimicrobial activity against Pseudomonas aeruginosa PA14 PA5005 harboring mutation in putative carbamoyltransferase by Etest method; in short: as §2
Pseudomonas aeruginosa [25] = assay: Antimicrobial activity against Pseudomonas aeruginosa PA14 PA5443 harboring uvrD mutant gene by Etest method; in short: as §2
Pseudomonas aeruginosa [26] = assay: Antimicrobial activity against Pseudomonas aeruginosa PA14 PA0011 harboring mutation in putative 2-OH-lauroyltransferase by Etest method; in short: as §1
Pseudomonas aeruginosa [27] = assay: Antimicrobial activity against Pseudomonas aeruginosa PA14 PA0401 harboring mutation in Noncatalytic dihydroorotase-like protein by Etest method; in short: as §1
Pseudomonas aeruginosa [28] = assay: Antimicrobial activity against Pseudomonas aeruginosa PA14 PA0420 harboring bioA mutant gene by Etest method; in short: as §1
Pseudomonas aeruginosa [29] = assay: Antimicrobial activity against Pseudomonas aeruginosa PA14 PA0503 harboring mutation in Putative biotin synthesis protein BioC by Etest method; in short: as §1
Pseudomonas aeruginosa [30] = assay: Antimicrobial activity against Pseudomonas aeruginosa PA14 PA0766 harboring mucD mutant gene by Etest method; in short: as §1
Pseudomonas aeruginosa [31] = assay: Antimicrobial activity against Pseudomonas aeruginosa PA14 PA0770 harboring rnc mutant gene by Etest method; in short: as §1
Pseudomonas aeruginosa [32] = assay: Antimicrobial activity against Pseudomonas aeruginosa PA14 PA14_07490/07510 harboring mutation in intergenic region by Etest method; in short: as §1
Pseudomonas aeruginosa [33] = assay: Antimicrobial activity against Pseudomonas aeruginosa PA14 PA14_59780 harboring rcsC mutant gene by Etest method; in short: as §1
Pseudomonas aeruginosa [34] = assay: Antimicrobial activity against Pseudomonas aeruginosa PA14 PA2128 harboring cupA1 mutant gene by Etest method; in short: as §1
Pseudomonas aeruginosa [35] = assay: Antimicrobial activity against Pseudomonas aeruginosa PA14 PA2963 harboring mutation in putative aminodeoxychorismate lyase by Etest method; in short: as §1
Pseudomonas aeruginosa [36] = assay: Antimicrobial activity against Pseudomonas aeruginosa PA14 PA2970 harboring rpmF mutant gene by Etest method; in short: as §1
Pseudomonas aeruginosa [37] = assay: Antimicrobial activity against Pseudomonas aeruginosa PA14 PA3050 harboring pyrD mutant gene by Etest method; in short: as §1
Pseudomonas aeruginosa [38] = assay: Antimicrobial activity against Pseudomonas aeruginosa PA14 PA3262 harboring fklB mutant gene by Etest method; in short: as §2
Pseudomonas aeruginosa [39] = assay: Antimicrobial activity against Pseudomonas aeruginosa PA14 PA3433 harboring mutation in putative transcriptional regulator, LysR family by Etest method; in short: as §2
Pseudomonas aeruginosa [40] = assay: Antimicrobial activity against Pseudomonas aeruginosa PA14 PA4005 harboring mutation in conserved hypothetical protein by Etest method; in short: as §2
Pseudomonas aeruginosa [41] = assay: Antimicrobial activity against Pseudomonas aeruginosa PA14 PA4745 harboring nusA mutant gene by Etest method; in short: as §2
Pseudomonas aeruginosa [42] = assay: Antimicrobial activity against Pseudomonas aeruginosa PA14 PA4753 harboring mutation in putative RNA-binding protein by Etest method; in short: as §2
Pseudomonas aeruginosa [43] = assay: Antimicrobial activity against Pseudomonas aeruginosa PA14 PA5130 harboring mutation in putative rhodanese-like domain protein by Etest method; in short: as §2
Pseudomonas aeruginosa [44] = assay: Antimicrobial activity against Pseudomonas aeruginosa PA14 PA5174 harboring mutation in putative beta-ketoacyl synthase by Etest method; in short: as §2
Pseudomonas aeruginosa [45] = assay: Antimicrobial activity against Pseudomonas aeruginosa PA14 PA5288 harboring glnK mutant gene by Etest method; in short: as §2
Pseudomonas aeruginosa [46] = assay: Antimicrobial activity against Pseudomonas aeruginosa PA14 PA5366 harboring pstB mutant gene by Etest method; in short: as §2
Pseudomonas aeruginosa [47] = assay: Antimicrobial activity against Pseudomonas aeruginosa PA14 PA14_23430 harboring mutation in putative heparinase by Etest method; in short: as §1

C[C@@H](O)[C@H]1C(=O)N2C(C(=O)O)=C(S[C@@H]3CN[C@H](C(=O)N(C)C)C3)[C@H](C)[C@H]12 [MEROPENEM] was tested. Which MIC (Pseudomonas aeruginosa [1]) did it give?
Its MIC is 0.19 mg/L (≈ 0.495 µM).

And the MIC (Pseudomonas aeruginosa [2])?
Its MIC is 0.047 mg/L (≈ 0.123 µM).

And the MIC (Pseudomonas aeruginosa [3])?
Its MIC is 0.125 mg/L (≈ 0.326 µM).

What about the MIC (Pseudomonas aeruginosa [4]) of the same compound?
Its MIC is 0.25 mg/L (≈ 0.652 µM).

What about the MIC (Pseudomonas aeruginosa [5]) of the same compound?
The MIC was 0.5 mg/L (≈ 1.3 µM).

What about the MIC (Pseudomonas aeruginosa [6]) of the same compound?
Its MIC is 0.125 mg/L (≈ 0.326 µM).

And the MIC (Pseudomonas aeruginosa [7])?
Its MIC is 0.125 mg/L (≈ 0.326 µM).

What about the MIC (Pseudomonas aeruginosa [8]) of the same compound?
Its MIC is 0.125 mg/L (≈ 0.326 µM).

And the MIC (Pseudomonas aeruginosa [9])?
The MIC was 0.125 mg/L (≈ 0.326 µM).

What about the MIC (Pseudomonas aeruginosa [10]) of the same compound?
Its MIC is 0.125 mg/L (≈ 0.326 µM).

What about the MIC (Pseudomonas aeruginosa [11]) of the same compound?
Its MIC is 0.19 mg/L (≈ 0.495 µM).

And the MIC (Pseudomonas aeruginosa [12])?
The MIC was 0.094 mg/L (≈ 0.245 µM).

And the MIC (Pseudomonas aeruginosa [13])?
Its MIC is 0.125 mg/L (≈ 0.326 µM).

What about the MIC (Pseudomonas aeruginosa [14]) of the same compound?
Its MIC is 0.125 mg/L (≈ 0.326 µM).

What about the MIC (Pseudomonas aeruginosa [15]) of the same compound?
Its MIC is 0.125 mg/L (≈ 0.326 µM).

And the MIC (Pseudomonas aeruginosa [16])?
The MIC was 0.125 mg/L (≈ 0.326 µM).

What about the MIC (Pseudomonas aeruginosa [17]) of the same compound?
The MIC was 0.125 mg/L (≈ 0.326 µM).

What about the MIC (Pseudomonas aeruginosa [18]) of the same compound?
The MIC was 0.25 mg/L (≈ 0.652 µM).

And the MIC (Pseudomonas aeruginosa [19])?
The MIC was 0.19 mg/L (≈ 0.495 µM).

What about the MIC (Pseudomonas aeruginosa [20]) of the same compound?
Its MIC is 0.125 mg/L (≈ 0.326 µM).

What about the MIC (Pseudomonas aeruginosa [21]) of the same compound?
The MIC was 0.125 mg/L (≈ 0.326 µM).

And the MIC (Pseudomonas aeruginosa [22])?
The MIC was 0.094 mg/L (≈ 0.245 µM).

And the MIC (Pseudomonas aeruginosa [23])?
The MIC was 0.094 mg/L (≈ 0.245 µM).

And the MIC (Pseudomonas aeruginosa [24])?
The MIC was 0.125 mg/L (≈ 0.326 µM).

What about the MIC (Pseudomonas aeruginosa [25]) of the same compound?
Its MIC is 0.094 mg/L (≈ 0.245 µM).

What about the MIC (Pseudomonas aeruginosa [26]) of the same compound?
Its MIC is 0.125 mg/L (≈ 0.326 µM).

What about the MIC (Pseudomonas aeruginosa [27]) of the same compound?
The MIC was 0.064 mg/L (≈ 0.167 µM).

And the MIC (Pseudomonas aeruginosa [28])?
The MIC was 0.094 mg/L (≈ 0.245 µM).

And the MIC (Pseudomonas aeruginosa [29])?
The MIC was 0.125 mg/L (≈ 0.326 µM).

And the MIC (Pseudomonas aeruginosa [30])?
Its MIC is 0.125 mg/L (≈ 0.326 µM).

What about the MIC (Pseudomonas aeruginosa [31]) of the same compound?
Its MIC is 0.047 mg/L (≈ 0.123 µM).

And the MIC (Pseudomonas aeruginosa [32])?
The MIC was 0.094 mg/L (≈ 0.245 µM).

And the MIC (Pseudomonas aeruginosa [33])?
Its MIC is 0.125 mg/L (≈ 0.326 µM).

And the MIC (Pseudomonas aeruginosa [34])?
The MIC was 0.125 mg/L (≈ 0.326 µM).

And the MIC (Pseudomonas aeruginosa [35])?
The MIC was 0.125 mg/L (≈ 0.326 µM).

And the MIC (Pseudomonas aeruginosa [36])?
Its MIC is 0.125 mg/L (≈ 0.326 µM).

What about the MIC (Pseudomonas aeruginosa [37]) of the same compound?
The MIC was 0.094 mg/L (≈ 0.245 µM).

And the MIC (Pseudomonas aeruginosa [38])?
The MIC was 0.125 mg/L (≈ 0.326 µM).

What about the MIC (Pseudomonas aeruginosa [39]) of the same compound?
The MIC was 0.125 mg/L (≈ 0.326 µM).

What about the MIC (Pseudomonas aeruginosa [40]) of the same compound?
The MIC was 0.094 mg/L (≈ 0.245 µM).

And the MIC (Pseudomonas aeruginosa [41])?
Its MIC is 0.125 mg/L (≈ 0.326 µM).

And the MIC (Pseudomonas aeruginosa [42])?
Its MIC is 0.064 mg/L (≈ 0.167 µM).

What about the MIC (Pseudomonas aeruginosa [43]) of the same compound?
Its MIC is 0.125 mg/L (≈ 0.326 µM).

What about the MIC (Pseudomonas aeruginosa [44]) of the same compound?
The MIC was 0.125 mg/L (≈ 0.326 µM).

What about the MIC (Pseudomonas aeruginosa [45]) of the same compound?
Its MIC is 0.047 mg/L (≈ 0.123 µM).

What about the MIC (Pseudomonas aeruginosa [46]) of the same compound?
The MIC was 0.125 mg/L (≈ 0.326 µM).

And the MIC (Pseudomonas aeruginosa [47])?
The MIC was 0.125 mg/L (≈ 0.326 µM).
